Reference: ChEMBL document CHEMBL4706598 (Eur J Med Chem, 2020)
Values belong to the compound of their own block, whether it stands above or below them. The source made the active and inactive calls. No cut-off for these calls is given here.

Columns and labels:
[1] = target: Dipeptidyl peptidase 8 (Homo sapiens, UniProt Q6V1X1); test: Inhibition of DPP8 (unknown origin)
[2] = target: Dipeptidyl peptidase 9 (Homo sapiens, UniProt Q86TI2); test: Inhibition of DPP9 (unknown origin)
[3] = test system: HepG2; test: Cytotoxicity against human HepG2 cells assessed as reduction in cell viability at 1 to 100 uM measured after 48 hrs by MTT assay; format: cell-based; conditions: hepg2, 48 h, dose 1-100 µM
In short: (§1)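 HepG2 cells were exposed to compound at a range of concentrations for 48 h. Viability was measured by MTT assay. Mean ± SD, n = 3.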

[4] = target: Dipeptidyl peptidase 4 (Homo sapiens, UniProt P27487); test: Inhibition of DPP4 in human Caco-2 cells using AP-AFC as substrate preincubated with enzyme for 10 mins followed by substrate addition and measured after 10 mins by fluorescence based analysis; format: cell-based
[5] = test system: Mus musculus; test: Anti-Hyperglycemic activity in high fat diet-fed/streptozotocin-induced type 2 diabetic mellitus C57BL/6 mouse model assessed as blood glucose level at 10 mg/kg, ip administered 30 mins prior to glucose challenge and measured after 1.5 hrs by IPGTT (reference value: 12.3 to 15.3 mM); format: functional; conditions: time 120 min, 2 h
In short: (§2)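 Male C57BL/6 mice made type 2 diabetic by high-fat diet plus streptozotocin. Each received a single intraperitoneal dose (1, 5 or 10 mg/kg) 30 min before an intraperitoneal glucose challenge. Blood glucose was read at 0, 0.5, 1, 1.5 and 2 h. Results are mean ± SD, n = 4.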

[6] = test system: Mus musculus; test: Anti-Hyperglycemic activity in high fat diet-fed/streptozotocin-induced type 2 diabetic mellitus C57BL/6 mouse model assessed as reduction in blood glucose level at 10 mg/kg/day for 14 days and measured on day 14; format: functional; conditions: C57BL/6, 336 h, time 14 day
In short: (§3)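 HFD/STZ-induced type 2 diabetic male C57BL/6 mice were dosed at 10 mg/kg/day for 14 days. Plasma glucose was tracked over the treatment period and compared with diabetic controls. Mean ± SD of 4 mice. Statistics: one-way ANOVA with LSD post-test.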

[7] = test system: Mus musculus; test: Anti-Hyperglycemic activity in high fat diet-fed/streptozotocin-induced type 2 diabetic mellitus C57BL/6 mouse model assessed as reduction in blood glucose level at 10 mg/kg/day for 14 days and measured on day 5; format: functional, organism-based; conditions: time 5.0 day; in short: as §3
[8] = test system: Mus musculus; test: Anti-Hyperglycemic activity in high fat diet-fed/streptozotocin-induced type 2 diabetic mellitus C57BL/6 mouse model assessed as blood glucose level at 10 mg/kg, ip administered 30 mins prior to glucose challenge and measured after 2 hrs by IPGTT (reference value: 12.3 to 15.3 mM); format: functional; conditions: time 150 min, 2.5 h; in short: as §2
[9] = test system: Mus musculus; test: Anti-Hyperglycemic activity in high fat diet-fed/streptozotocin-induced type 2 diabetic mellitus C57BL/6 mouse model assessed as blood glucose level at 10 mg/kg, ip administered 30 mins prior to glucose challenge and measured after 1 hrs by IPGTT (reference value: 12.3 to 15.3 mM); format: functional; conditions: time 90 min, 1.5 h; in short: as §2
[10] = test system: Mus musculus; test: Anti-Hyperglycemic activity in high fat diet-fed/streptozotocin-induced type 2 diabetic mellitus C57BL/6 mouse model assessed as reduction in AUC(0 to 120 mins) of blood glucose level at 10 mg/kg, ip administered 30 mins prior to glucose challenge and measured after 120 mins by IGTT; format: functional; conditions: C57BL/6, ip, 2.5 h, time 150 min
In short: (§4)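 Glucose tolerance tests (intraperitoneal or oral) in HFD/STZ type 2 diabetic male C57BL/6 mice. Glucose AUC was calculated over 0–120 min. Percent reduction came from AUC normalised to saline-challenged controls. Mean ± SD, n = 4. Statistics: one-way ANOVA with LSD post-test.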

[11] = test system: Mus musculus; test: Anti-Hyperglycemic activity in high fat diet-fed/streptozotocin-induced type 2 diabetic mellitus C57BL/6 mouse model assessed as blood glucose level at 10 mg/kg, ip administered 30 mins prior to glucose challenge and measured after 0.5 hrs by IPGTT (reference value: 12.3 to 15.3 mM); format: functional; conditions: time 60 min, 1 h; in short: as §2
[12] = test system: Mus musculus; test: Anti-Hyperglycemic activity in high fat diet-fed/streptozotocin-induced type 2 diabetic mellitus C57BL/6 mouse model assessed as blood glucose level at 10 mg/kg, po administered 30 mins prior to glucose challenge and measured after 90 mins by OGTT (reference value: 15.8 +/-4.5 mM); format: functional; conditions: time 120 min, 2 h
[13] = test system: Mus musculus; test: Anti-Hyperglycemic activity in high fat diet-fed/streptozotocin-induced type 2 diabetic mellitus C57BL/6 mouse model assessed as blood glucose level at 5 mg/kg, ip administered 30 mins prior to glucose challenge and measured after 1 hr by IPGTT (reference value: 13.4 +/- 1.1 mM); format: functional; conditions: time 90 min, 1.5 h; in short: as §2
[14] = test system: Mus musculus; test: Anti-Hyperglycemic activity in high fat diet-fed/streptozotocin-induced type 2 diabetic mellitus C57BL/6 mouse model assessed as reduction in AUC(0 to 120 mins) of blood glucose level at 5 mg/kg, ip administered 30 mins prior to glucose challenge and measured after 120 mins by IGTT; format: functional; conditions: C57BL/6, ip, 2.5 h, time 150 min; in short: as §4
[15] = test system: Mus musculus; test: Anti-Hyperglycemic activity in high fat diet-fed/streptozotocin-induced type 2 diabetic mellitus C57BL/6 mouse model assessed as blood glucose level at 10 mg/kg, po administered 30 mins prior to glucose challenge and measured after 60 mins by OGTT (reference value: 15.8 +/-4.5 mM); format: functional; conditions: time 90 min, 1.5 h
[16] = test system: Mus musculus; test: Anti-Hyperglycemic activity in high fat diet-fed/streptozotocin-induced type 2 diabetic mellitus C57BL/6 mouse model assessed as reduction in AUC(0 to 120 mins) of blood glucose level at 10 mg/kg, po administered 30 mins prior to glucose challenge and measured after 120 mins by OGTT; format: functional; conditions: C57BL/6, po, 2.5 h, time 150 min; in short: as §4
[17] = test system: Mus musculus; test: Anti-Hyperglycemic activity in high fat diet-fed/streptozotocin-induced type 2 diabetic mellitus C57BL/6 mouse model assessed as reduction in AUC(0 to 120 mins) of blood glucose level at 1 mg/kg, ip administered 30 mins prior to glucose challenge and measured after 120 mins by IGTT; format: functional; conditions: C57BL/6, ip, 2.5 h, time 150 min; in short: as §4
[18] = test system: Mus musculus; test: Anti-Hyperglycemic activity in high fat diet-fed/streptozotocin-induced type 2 diabetic mellitus C57BL/6 mouse model assessed as blood glucose level at 10 mg/kg, po administered 30 mins prior to glucose challenge and measured after 120 mins by OGTT (reference value: 15.8 +/-4.5 mM); format: functional; conditions: time 150 min, 2.5 h
[19] = Cytotoxicity against human HepG2 cells assessed as cell viability at 100 uM measured after 48 hrs by MTT assay; format: cell-based; conditions: read-out: Activity; in short: as §1
[20] = test system: Mus musculus; test: Anti-Hyperglycemic activity in high fat diet-fed/streptozotocin-induced type 2 diabetic mellitus C57BL/6 mouse model assessed as blood glucose level at 1 mg/kg, ip administered 30 mins prior to glucose challenge and measured after 1.5 hrs by IPGTT (reference value: 12.7 +/- 0.7 mM); format: functional; conditions: time 120 min, 2 h; in short: as §2
[21] = test system: Mus musculus; test: Anti-Hyperglycemic activity in high fat diet-fed/streptozotocin-induced type 2 diabetic mellitus C57BL/6 mouse model assessed as blood glucose level at 1 mg/kg, ip administered 30 mins prior to glucose challenge and measured after 2 hrs by IPGTT (reference value: 12.7 +/- 0.7 mM); format: functional; conditions: time 150 min, 2.5 h; in short: as §2
[22] = test system: Mus musculus; test: Anti-Hyperglycemic activity in high fat diet-fed/streptozotocin-induced type 2 diabetic mellitus C57BL/6 mouse model assessed as blood glucose level at 5 mg/kg, ip administered 30 mins prior to glucose challenge and measured after 2 hrs by IPGTT (reference value: 13.4 +/- 1.1 mM); format: functional; conditions: time 150 min, 2.5 h; in short: as §2
[23] = test system: Mus musculus; test: Anti-Hyperglycemic activity in high fat diet-fed/streptozotocin-induced type 2 diabetic mellitus C57BL/6 mouse model assessed as blood glucose level at 5 mg/kg, ip administered 30 mins prior to glucose challenge and measured after 0.5 hrs by IPGTT (reference value: 13.4 +/- 1.1 mM); format: functional; conditions: time 60 min, 1 h; in short: as §2
[24] = test system: Mus musculus; test: Anti-Hyperglycemic activity in high fat diet-fed/streptozotocin-induced type 2 diabetic mellitus C57BL/6 mouse model assessed as blood glucose level at 1 mg/kg, ip administered 30 mins prior to glucose challenge and measured after 1 hr by IPGTT (reference value: 12.7 +/- 0.7 mM); format: functional; conditions: time 90 min, 1.5 h; in short: as §2
[25] = test system: Mus musculus; test: Anti-Hyperglycemic activity in high fat diet-fed/streptozotocin-induced type 2 diabetic mellitus C57BL/6 mouse model assessed as blood glucose level at 5 mg/kg, ip administered 30 mins prior to glucose challenge and measured after 1.5 hrs by IPGTT (reference value: 13.4 +/- 1.1 mM); format: functional; conditions: time 120 min, 2 h; in short: as §2
[26] = test system: Mus musculus; test: Anti-Hyperglycemic activity in high fat diet-fed/streptozotocin-induced type 2 diabetic mellitus C57BL/6 mouse model assessed as blood glucose level at 10 mg/kg, po administered 30 mins prior to glucose challenge and measured after 30 mins by OGTT (reference value: 15.8 +/-4.5 mM); format: functional; conditions: time 60 min, 1 h
[27] = test system: Mus musculus; test: Anti-Hyperglycemic activity in high fat diet-fed/streptozotocin-induced type 2 diabetic mellitus C57BL/6 mouse model assessed as blood glucose level at 1 mg/kg, ip administered 30 mins prior to glucose challenge and measured after 0.5 hrs by IPGTT (reference value: 12.7 +/- 0.7 mM); format: functional; conditions: time 60 min; in short: as §2

Chain of Dipeptidyl peptidase 4 (P27487 whole entry): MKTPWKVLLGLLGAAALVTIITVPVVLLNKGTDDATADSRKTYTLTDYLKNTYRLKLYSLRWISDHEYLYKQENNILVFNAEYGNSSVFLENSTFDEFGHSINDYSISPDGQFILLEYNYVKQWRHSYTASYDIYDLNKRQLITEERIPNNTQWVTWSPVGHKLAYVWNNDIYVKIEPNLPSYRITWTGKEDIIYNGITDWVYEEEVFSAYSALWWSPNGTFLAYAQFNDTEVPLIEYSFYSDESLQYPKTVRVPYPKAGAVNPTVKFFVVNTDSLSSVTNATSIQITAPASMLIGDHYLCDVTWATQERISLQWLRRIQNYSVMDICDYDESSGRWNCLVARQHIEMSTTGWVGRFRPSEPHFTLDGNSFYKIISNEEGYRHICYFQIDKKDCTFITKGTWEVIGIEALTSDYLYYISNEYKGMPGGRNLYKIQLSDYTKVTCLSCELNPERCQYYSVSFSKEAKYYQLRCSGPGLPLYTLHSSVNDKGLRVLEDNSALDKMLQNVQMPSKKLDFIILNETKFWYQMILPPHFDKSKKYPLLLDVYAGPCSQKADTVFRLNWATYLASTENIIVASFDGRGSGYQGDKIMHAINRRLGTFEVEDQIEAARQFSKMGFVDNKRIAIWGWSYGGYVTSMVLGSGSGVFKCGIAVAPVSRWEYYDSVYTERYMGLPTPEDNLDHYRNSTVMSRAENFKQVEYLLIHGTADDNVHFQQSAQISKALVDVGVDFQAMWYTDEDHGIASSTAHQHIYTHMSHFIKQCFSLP
Chain of Dipeptidyl peptidase 8 (Q6V1X1 whole entry): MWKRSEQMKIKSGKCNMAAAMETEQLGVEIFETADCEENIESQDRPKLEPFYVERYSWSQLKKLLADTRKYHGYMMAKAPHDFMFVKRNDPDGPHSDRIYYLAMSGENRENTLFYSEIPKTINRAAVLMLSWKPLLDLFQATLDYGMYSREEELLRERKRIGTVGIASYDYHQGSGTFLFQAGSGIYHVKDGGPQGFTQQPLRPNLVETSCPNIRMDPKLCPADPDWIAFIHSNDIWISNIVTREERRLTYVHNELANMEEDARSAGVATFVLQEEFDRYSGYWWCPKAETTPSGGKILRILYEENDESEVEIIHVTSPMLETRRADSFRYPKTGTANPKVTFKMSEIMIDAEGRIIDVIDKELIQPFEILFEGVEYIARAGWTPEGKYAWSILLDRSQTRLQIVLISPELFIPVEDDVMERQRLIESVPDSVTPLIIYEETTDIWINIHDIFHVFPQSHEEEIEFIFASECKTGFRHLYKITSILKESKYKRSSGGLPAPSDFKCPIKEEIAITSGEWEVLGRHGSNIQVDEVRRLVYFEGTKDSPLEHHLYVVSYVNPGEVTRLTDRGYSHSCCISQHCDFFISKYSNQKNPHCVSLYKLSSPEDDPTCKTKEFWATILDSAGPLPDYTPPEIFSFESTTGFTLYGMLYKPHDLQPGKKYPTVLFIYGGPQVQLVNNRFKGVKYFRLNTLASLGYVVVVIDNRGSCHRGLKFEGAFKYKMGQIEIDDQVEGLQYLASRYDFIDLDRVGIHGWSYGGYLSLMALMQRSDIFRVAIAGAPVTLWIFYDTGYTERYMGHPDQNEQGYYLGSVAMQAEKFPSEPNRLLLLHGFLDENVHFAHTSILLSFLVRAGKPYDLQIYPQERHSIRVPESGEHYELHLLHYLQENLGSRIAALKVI
Chain of Dipeptidyl peptidase 9 (Q86TI2 whole entry): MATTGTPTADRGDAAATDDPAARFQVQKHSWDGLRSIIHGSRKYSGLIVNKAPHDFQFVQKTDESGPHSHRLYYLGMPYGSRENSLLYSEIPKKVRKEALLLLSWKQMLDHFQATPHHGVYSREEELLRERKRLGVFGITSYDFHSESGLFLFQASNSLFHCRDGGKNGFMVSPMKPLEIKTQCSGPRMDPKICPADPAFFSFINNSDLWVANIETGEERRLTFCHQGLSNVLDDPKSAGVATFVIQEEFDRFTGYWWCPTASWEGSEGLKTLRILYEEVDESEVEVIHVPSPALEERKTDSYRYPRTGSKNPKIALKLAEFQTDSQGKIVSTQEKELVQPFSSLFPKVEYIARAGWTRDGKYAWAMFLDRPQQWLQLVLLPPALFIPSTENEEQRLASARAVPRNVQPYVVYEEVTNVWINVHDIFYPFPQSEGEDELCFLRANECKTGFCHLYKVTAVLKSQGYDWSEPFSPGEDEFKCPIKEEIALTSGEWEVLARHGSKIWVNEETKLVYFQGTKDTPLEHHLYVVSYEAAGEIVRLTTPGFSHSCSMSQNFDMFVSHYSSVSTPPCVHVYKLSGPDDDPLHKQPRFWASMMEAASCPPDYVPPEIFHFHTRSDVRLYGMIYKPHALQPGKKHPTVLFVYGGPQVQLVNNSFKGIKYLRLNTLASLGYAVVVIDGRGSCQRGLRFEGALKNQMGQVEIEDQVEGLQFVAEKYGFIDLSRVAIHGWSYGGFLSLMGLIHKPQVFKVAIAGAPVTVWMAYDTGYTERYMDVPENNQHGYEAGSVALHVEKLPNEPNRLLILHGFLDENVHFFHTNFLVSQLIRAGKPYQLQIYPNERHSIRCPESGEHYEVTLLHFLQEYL

Compound: Cc1ccnc(Nc2cc(N3CCC[C@@H](N)C3)nc3ccnn23)c1
IC50 [1]: > 100 µM | IC50 [2]: > 100 µM

Compound: Clc1ccc(Nc2cc(N3CCNCC3)nc3ccnn23)c(Cl)c1
Activity [3]: Toxic | IC50 [1]: > 100 µM | IC50 [2]: > 100 µM

Compound: Cc1ccc(Nc2cc(N3CCNCC3)nc3ccnn23)c(C)c1
IC50 [1]: > 100 µM | IC50 [2]: > 100 µM

Compound: c1cc2nc(N3CCOCC3)cc(Nc3cc[nH]n3)n2n1
IC50 [4]: > 100 µM

Compound: Cn1c(=O)cc(N2CCC[C@@H](N)C2)n(Cc2ccccc2C#N)c1=O [ALOGLIPTIN]
Activity [5]: 16.3 mM | inhibition in vivo at 10 mg/kg/day [6]: 57% | Activity [7]: inactive | Activity [8]: 15 mM | Activity [9]: 17.4 mM | inhibition in vivo at 10 mg/kg [10]: 30% | Activity [11]: 22.9 mM

Compound: Cc1ccnc(Nc2cc(N3CCNCC3)nc3ccnn23)c1
IC50 [1]: > 100 µM | IC50 [2]: > 100 µM

Compound: O=[N+]([O-])c1ccccc1Nc1cc(N2CCNCC2)nc2ccnn12
IC50 [1]: > 100 µM | IC50 [2]: > 100 µM

Compound: Cc1ccc(Nc2cc(N3CCC[C@@H](N)C3)nc3ccnn23)c(C)c1
IC50 [1]: > 100 µM | IC50 [2]: > 100 µM

Compound: Fc1ccc(CNc2cc(N3CCNCC3)nc3ccnn23)c(F)c1
Activity [12]: 18.5 mM | Activity [13]: 18.5 mM | inhibition in vivo at 5 mg/kg [14]: 28% | Activity [15]: 19.1 mM | inhibition in vivo at 10 mg/kg [16]: 22% | inhibition in vivo at 1 mg/kg [17]: 26% | Activity [5]: 13 mM | Activity [3]: Non-Toxic | Activity [18]: 15.6 mM | inhibition in vivo at 10 mg/kg/day [6]: 46% | Activity [7]: inactive | IC50 [1]: > 50 µM | Activity [8]: 10.9 mM | viability at 48 h, 100 µM [19]: 90% | Activity [20]: 17.9 mM | Activity [21]: 14.8 mM | Activity [9]: 14.4 mM | inhibition in vivo at 10 mg/kg [10]: 47% | IC50 [2]: > 50 µM | Activity [22]: 15.1 mM | Activity [23]: 23.4 mM | Activity [24]: 18.6 mM | Activity [25]: 17.4 mM | Activity [26]: 26.7 mM | Activity [27]: 25.7 mM | Activity [11]: 16.2 mM

Compound: N[C@@H]1CCCN(c2cc(NCCc3ccc(Cl)cc3Cl)n3nccc3n2)C1
IC50 [1]: > 100 µM | IC50 [2]: > 100 µM

Continued, in another order:

IC50 [1]: > 50 µM | IC50 [2]: > 50 µM
Compound: N[C@@H]1CCCN(c2cc(NCc3ccc(O)cc3)n3nccc3n2)C1

IC50 [1]: > 100 µM | IC50 [2]: > 100 µM
Compound: Clc1ccc(CCNc2cc(N3CCNCC3)nc3ccnn23)c(Cl)c1
Activity [3]: Toxic

IC50 [4]: > 100 µM
Compound: CC(C)(C)Nc1cc(NC(C)(C)C)n2nccc2n1

IC50 [1]: > 50 µM | IC50 [2]: > 50 µM
Compound: N[C@@H]1CCCN(c2cc(Nc3cc(Cl)ccn3)n3nccc3n2)C1

IC50 [1]: > 100 µM | IC50 [2]: > 100 µM
Compound: N[C@@H]1CCCN(c2cc(NCc3ccccc3)n3nccc3n2)C1
Activity [3]: Toxic

IC50 [4]: > 100 µM
Compound: CN(c1ccccc1)c1cc(N2CCC[C@@H](N)C2)nc2ccnn12

IC50 [1]: > 100 µM | IC50 [2]: > 100 µM
Compound: Fc1ccc(Nc2cc(N3CCNCC3)nc3ccnn23)c(F)c1

IC50 [1]: > 100 µM | IC50 [2]: > 100 µM
Compound: N[C@@H]1CCCN(c2cc(Nc3ccccc3Cl)n3nccc3n2)C1

IC50 [1]: > 100 µM | IC50 [2]: > 100 µM
Compound: N[C@@H]1CCCN(c2cc(NCc3ccc(Cl)cc3Cl)n3nccc3n2)C1

IC50 [1]: > 100 µM | IC50 [2]: > 100 µM
Compound: Cc1ccc(Nc2cc(N3CCC[C@@H](N)C3)nc3ccnn23)c(N)c1
